A selection: hits, their analogues and other compounds. The true share with any hit is near 2.3%.
NR2E3 ag-1: human photoreceptor-specific nuclear receptor agonism; CHO-S Gal4-NCOR/VP16-NR2E3 two-hybrid, luciferase; inhibition of corepressor binding, % at 3.98 µM; hit rate 0.35% among 360,000;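 active means inhibition above the mean of all tested compounds plus 3 SD, cut at about 70% in these data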;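 further: 0% = DMSO with NR2E3 transfected cells and 100% = cells lacking NR2E3 construct; higher means lower luciferase signal from less NR2E3 corepressor binding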
NR2E3 ag-2: activates human photoreceptor nuclear receptor NR2E3. hit rate 0.12% among 320,000. Q9Y5X4. AID 2300. GST-NR2E3/biotin-RetCOR TR-FRET, 1536-well. inhibition of corepressor binding, % at 4.78 µM;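 active means percent inhibition above the cutoff of mean plus 3 SD of all tested compounds, set per screening campaign, cut at about 20% in these data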;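 further: 0% = DMSO wells and 100% = biotin wells as full block of FRET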
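Material – GST-tagged NR2E3 plus biotinylated RetCOR corepressor · Quantity – NR2E3 fusion 1.35 nM · Times – 5 h incubation at 4 °C · Medium – pH 7.5 Tris-based buffer · Technique – TR-FRET, Eu(K)-anti-GST donor, streptavidin-D2 acceptor, ex 340, em 617/671 nm · Benchmarks – high control biotin, low control 0.6% DMSO · Format – 1536-well plates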
CHT allo act: allosterically activates the human high affinity choline transporter; CHT-expressing cells, membrane potential dye, choline EC20; active compounds read high; LV-AA mutant CHT in HEK293 cells; B-score at 10 µM; hit rate 0.49% among 310,000; Q9GZV3;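 active means initial fluorescence not abnormally high and integrated response B-score, plate-corrected, over 3 SD above library mean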
NR2F2 inh: blocks human COUP-TFII nuclear receptor; hit rate 0.7% among 370,000; HEK293T NGFI-A luciferase reporter, luminescence; inhibition, % at 8.6 µM; P24468;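 active means inhibition above a per-plate cutoff, mean inhibition of test wells between control levels plus 3 SD, cut at about 38% in these data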;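 further: cells cotransfected with COUP-TFII expression vector driving the NGFI-A reporter; 0% = median of COUP-TF2 test wells and 100% = reporter-only cells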
Target sequence (P24468 whole entry, looked up): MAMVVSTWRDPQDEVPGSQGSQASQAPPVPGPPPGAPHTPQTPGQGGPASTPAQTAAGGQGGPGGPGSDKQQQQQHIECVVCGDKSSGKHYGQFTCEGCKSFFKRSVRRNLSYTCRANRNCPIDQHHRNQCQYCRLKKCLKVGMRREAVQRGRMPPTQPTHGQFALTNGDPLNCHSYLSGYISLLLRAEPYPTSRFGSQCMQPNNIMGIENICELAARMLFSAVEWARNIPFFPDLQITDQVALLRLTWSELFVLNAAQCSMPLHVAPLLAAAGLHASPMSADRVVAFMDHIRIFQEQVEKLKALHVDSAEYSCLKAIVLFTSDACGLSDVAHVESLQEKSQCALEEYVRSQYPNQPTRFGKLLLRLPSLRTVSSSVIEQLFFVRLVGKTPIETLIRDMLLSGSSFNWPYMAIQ
CHT block: inhibits the human high affinity choline transporter. Q9GZV3. hit rate 0.86% among 310,000. AID 488975. B-score at 10 µM. CHT-expressing cells, membrane potential dye, choline response; active compounds read low;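 active means B-score over 3 SD under the library average, and starting fluorescence ratio not unusually high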;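 further: choline stimulus applied at its EC90 after an EC20 pre-addition; B-score computed on integrated fluorescence ratio after choline addition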
GalR3 antag: antagonists of human GalR3. O60755. HEK293 GalR3-CNG cAMP membrane potential fluorescence; galR3 body fused to GalR1 C-terminus. inhibition, % at 3 µM. hit rate 0.44% among 360,000. AID 651719;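 active means inhibition above the screen-wide average plus 3 SD, cut at about 13% in these data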;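 further: forskolin and galanin both at EC90 stimulate the cells; cAMP rise reported by CNG channel membrane potential dye signal; 0% = forskolin plus galanin with DMSO and 100% = forskolin alone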
NR2E3 agonist cf: confirmation of human NR2E3 nuclear receptor agonists; shares compounds with NR2E3 ag-2; cell-free NR2E3 corepressor release, TR-FRET, 5 h; activation (reported as inhibition), % at 3.98 µM; hit rate 39% among 360; in the data active means activation above about 20%
PPARg-NCOR2 ctr: PPARg-NCOR2 interaction agonism, NR2E3 counter-screen; inhibition, % at 3.98 µM; hit rate 45% among 360; shares compounds with NR2E3 ag-2; TR-FRET PPARg-NCOR2 coregulator interaction, biochemical; in the data active means inhibition above about 20%;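 further: 0% = DMSO vehicle and 100% = wells without protein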
Numbers without * were called inactive; i = inactive; / = no result shown.

SMILES	NR2E3 ag-1	NR2E3 ag-2	CHT allo act	NR2F2 inh	CHT block	GalR3 antag	NR2E3 agonist cf	PPARg-NCOR2 ctr
CS(=O)(=O)c1nc(-c2ccccc2)cc(C(F)(F)F)n1	-7	7	i	-71	i	23*	/	/
CCCn1c(C)cs/c1=N\C(=S)Nc1ccccc1	1	26*	i	-4	i	-3	17	14
Cc1onc(-c2ccccc2Cl)c1C(=O)Nc1nnc(-c2ccc(Br)cc2)s1	14	22*	i	-14	i	/	14	15
OCC1(Cc2ccccc2)CCN(Cc2cnc(-c3cccc4ccccc34)nc2)CC1	3	0	i	-10	i	-5	/	/
CCOC(=O)c1c(-c2ccc(C)s2)csc1N	-8	68*	i	-3	i	-4	-4	-5
C=CCn1c(SCC(=O)Nc2cccc(S(N)(=O)=O)c2)nnc1C1CCCCC1	-12	42*	/	-9	/	-5	-1	-3
CC1CCCCC1C(=O)N1CCC(Oc2cccnc2)CC1 (stereo not given)	/	/	/	26	/	/	/	/
Oc1ccc(Nc2nc3ccccc3nc2Nc2ccc(O)cc2)cc1	95*	2	i	/	i	/	/	/
CCCCn1c(NC(=O)c2ccccc2Cl)c(C#N)c2nc3ccccc3nc21	96*	19	i	28	i	-2	/	/
Cc1ccc(-c2nc(C3CCCN(S(=O)(=O)c4ccc(Cl)s4)C3)no2)cc1 (stereo not given)	/	/	/	-7	/	/	/	/
CCOC(=O)Cn1c(=S)[nH]c2c(oc3ccc(Cl)cc32)c1=O	-17	25*	i	4	i	4	46*	41*
COc1cccc(-c2nc(-c3ccccc3)c(-c3ccccc3)[nH]2)c1OCC(=O)O	-14	/	i	8	-6.6*	-9	/	/
C=C1C(=O)c2sccc2C(c2ccc(OC)c(OC)c2)C1COC(C)=O (stereo not given)	22	/	/	89*	/	28*	/	/
COc1cc2c(cc1OC)C(c1ccc(-c3cc(Cl)ccc3Cl)o1)=NCC2	-3	0	i	/	i	/	/	/
CSc1nc2ccc(Br)cc2[nH]1	-28	-1	i	16	i	-4	/	/
Cc1ccc(S(=O)(=O)NCC(=O)OCC(=O)c2ccc(Br)s2)cc1	-14	22*	i	-31	i	-2	3	10
Cc1ccc(OCC(=O)Nc2ccc(S(=O)(=O)N3CCCCC3)cc2)c([N+](=O)[O-])n1	2	0	i	9	i	-6	/	/
COc1ccccc1N1CCN(S(=O)(=O)c2ccc(-c3cnc(C4CC4)o3)cc2)CC1	6	4	i	-11	i	-8	/	/
CN(C)CCN1C(=O)C(O)=C(C(=O)c2cc3ccccc3o2)C1c1ccccn1 (stereo not given)	/	27*	i	/	i	/	2	4
CCN(CC)CCCN1C(=O)C(O)=C(C(=O)c2cc3ccccc3o2)C1c1ccccn1 (stereo not given)	-7	22*	i	1	i	-1	24*	24*
Oc1ccc(-c2cn3ccccc3n2)cc1	-49	1	i	-46	i	-4	/	/
O=C(Nc1ccc2cn[nH]c2c1)c1c(Cl)cccc1Cl	14	3	i	-7	i	0	/	/
O=C(c1cc(Cl)cc(Cl)c1)N1CC[C@H]2[C@H](CCCN2Cc2ccc(F)cc2)C1	/	/	/	21	/	/	/	/
CN1C=C/C(=C\c2cc[n+](C)c3ccccc23)c2ccccc21	-9	/	/	46*	/	-3	/	/
CN1Cc2cc(C(=O)c3cc(Cl)cc(CSc4ncccn4)c3O)cnc2NC1=O	/	3	7*	/	i	/	/	/
COc1cccc(NC(=O)c2cc3cccc(OC)c3o/c2=N\O)c1	/	0	i	/	-5.3*	/	/	/

Compound activity (PubChem BioAssay)
